From ChEMBL document CHEMBL2202989, “New adamantane phenylalkylamines with σ-receptor binding affinity and anticancer activity, associated with putative antagonism of neuropathic pain” (J Med Chem, 2012)

Legend:
HCT-15 = test: Growth inhibition of human HCT15 cells after 48 hrs by SRB assay; type: functional; conditions: HCT-15, 48 h
Method in brief: (§1)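 Cells grown in RPMI 1640 with 5% heat-inactivated FCS, 2 mM L-glutamine and antibiotics, 37 °C, 5% CO2. Seeded at 3500–30000 cells/well and left 24 h before dosing. DMSO solutions added at 10-fold dilutions from 100 to 0.01 μM for 48 h. Cells TCA-fixed and SRB-stained, absorbance read at 540 nm; GI50 derived against the time-zero plate.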

[1] = Displacement of [3H]batrachotoxin benzoate from Na+ channel after 60 mins by liquid scintillation counting
Method in brief: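 Na+ channel site 2 binding: vesicle preparation (150−500 μg protein) incubated 60 min with 20−25 nM [3H]BTX-B and 50 μg Leiurius quinquestriatus venom. Buffer was 130 mM choline chloride, 50 mM HEPES/Tris pH 7.4, glucose, MgSO4, KCl, BSA. Filtered on GF/C with cold washes; scintillation counting. Nonspecific binding defined with 250 μM veratridine.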

NHDF = test: (§2) Growth inhibition of human NHDF cells after 48 hrs by SRB assay; type: cell-based; conditions: nhdf, 48 h; method in brief: as §1
[2] = as §2; type: cell-based; conditions: NHDF cells; method in brief: as §1
[3] = Growth inhibition of human MSC cells after 48 hrs by SRB assay; type: cell-based; method in brief: as §1
U-251 = test: Growth inhibition of human U251 cells after 48 hrs by SRB assay; type: functional; conditions: U-251, 48 h; for CC50: read-out: LC50 (the source's name); method in brief: as §1
DU-145 = test: Growth inhibition of human DU145 cells after 48 hrs by SRB assay; type: functional; conditions: DU-145, 48 h; method in brief: as §1
SK-HEP1 = test: Growth inhibition of human SKHEP1 cells after 48 hrs by SRB assay; type: functional; conditions: SK-HEP1, 48 h; method in brief: as §1
[4] = Displacement of [3H]1,3-di-otolylguanidine from sigma 2 receptor in rat cerebral cortex membranes; type: cell membranes, Membrane
Method in brief: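 Rat cerebral cortex membranes incubated with 5 nM [3H]DTG plus 300 nM (+)-pentazocine to mask σ1 sites, together with a range of test concentrations, 2 h at 22 °C in Tris-HCl, pH 7.4. Nonspecific binding defined with 10 μM haloperidol.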

[5] = (§3) Growth inhibition of human HUVEC cells after 48 hrs by SRB assay; type: cell-based; conditions: HUVEC cells; method in brief: as §1
HUVEC = test: as §3; type: cell-based; conditions: huvec, 48 h; method in brief: as §1
MCF7 = test: Growth inhibition of human MCF7 cells after 48 hrs by SRB assay; type: functional; conditions: MCF7, 48 h; for CC50: read-out: LC50 (the source's name); method in brief: as §1
HCT-116 = test: Growth inhibition of human HCT116 cells after 48 hrs by SRB assay; type: functional; conditions: HCT-116, 48 h; for CC50: read-out: LC50 (the source's name); method in brief: as §1
[6] = target: Sigma non-opioid intracellular receptor 1 (Homo sapiens, UniProt Q99720); test: Displacement of [3H]-(+)-pentazocine from sigma 1 receptor in human Jurkat cell membrane; type: cell membranes
Chain of Sigma non-opioid intracellular receptor 1 (Q99720 whole entry): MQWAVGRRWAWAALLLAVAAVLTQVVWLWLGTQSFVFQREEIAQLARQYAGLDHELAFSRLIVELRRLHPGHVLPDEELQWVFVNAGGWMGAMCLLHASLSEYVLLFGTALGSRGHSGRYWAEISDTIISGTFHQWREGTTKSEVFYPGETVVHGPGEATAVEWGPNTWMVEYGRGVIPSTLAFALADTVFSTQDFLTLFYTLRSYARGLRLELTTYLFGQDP
Method in brief: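 Jurkat cell membranes incubated with 8 nM [3H](+)-pentazocine and a range of test concentrations for 2 h at 22 °C in Tris-HCl buffer, pH 7.4. Nonspecific binding defined with 10 μM haloperidol. Run in triplicate.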

BXPC-3 [7] = test: Growth inhibition of human BxPC3 cells after 48 hrs by SRB assay; type: functional; conditions: BXPC-3, 48 h; method in brief: as §1
PC-3 = test: Growth inhibition of human PC3 cells after 48 hrs by SRB assay; type: functional; conditions: PC-3, 48 h; method in brief: as §1
MIA PaCa-2 = test: Growth inhibition of human MIAPaCa2 cells after 48 hrs by SRB assay; type: functional; conditions: MIA PaCa-2, 48 h; method in brief: as §1
BXPC-3 [8] = test: Antitumor activity against human BxPC3 cells xenografted in SCID mouse assessed as tumor growth inhibition at 70 mg/kg, ip administered twice a week for three cycles measured after 3 cycles relative to control; type: functional; conditions: BXPC-3, ip, route intraperitoneal, read-out: TGI
Method in brief: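 BxPC3 xenografts were grown in SCID mice from inocula of 10^6 exponentially growing cells, with 10 mice (20 tumors) per group. Treatment started ip once tumors averaged about 100 mm3. The test agent was given in 5% Tween 80 and gemcitabine in water for injection. Tumor volume was measured by caliper twice weekly and %ΔT/ΔC was computed; two-tailed Student's t test.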

BXPC-3 [9] = test: Antitumor activity against human BxPC3 cells xenografted in SCID mouse assessed as tumor growth inhibition at 10 mg/kg, ip administered 5 times a week for one cycle relative to control; type: functional; conditions: BXPC-3, ip, route intraperitoneal, read-out: TGI
[10] = read-out: LC50 (the source's name)

Row | SMILES | IC50 [1] | LC50 (NHDF) | TGI (NHDF) | GI50 at 48 h [2] | GI50 (U-251) | TGI (U-251) | CC50 (U-251) | IC50 [4] | GI50 (MCF7) | TGI (MCF7) | CC50 (MCF7) | GI50 (HCT-116) | TGI (HCT-116) | CC50 (HCT-116) | IC50 [6] | GI50 (BXPC-3 [7]) | LC50 (BXPC-3 [7]) | TGI (BXPC-3 [7]) | further results
1 | c1ccc(C(c2ccc(CCCN3CCCCC3)cc2)C23CC4CC(CC(C4)C2)C3)cc1 (centres undefined) | > 0.1 µM | 9.47 µM | 6.15 µM | 2.83 µM | 4.61 µM | 7.19 µM | 0.00977 µM | 0.013 µM | 2.41 µM | 6.07 µM | 0.00963 µM | 3.37 µM | 5.99 µM | 0.00861 µM | 0.0123 µM | 3.78 µM | 0.00917 µM | 6.47 µM | GI50 (HCT-15): 3.89 µM; TGI (HCT-15): 6.78 µM; CC50 (HCT-15; [10]): 0.00968 µM; TGI [3]: 1.93 µM; GI50 (DU-145): 5.18 µM; TGI (DU-145): 8.17 µM; CC50 (DU-145; [10]): 0.0112 µM; GI50 (SK-HEP1): 3.25 µM; TGI (SK-HEP1): 5.97 µM; CC50 (SK-HEP1; [10]): 0.00868 µM; GI50 at 48 h [5]: 3.27 µM; LC50 (HUVEC): 9.18 µM; TGI (HUVEC): 6.23 µM; GI50 (PC-3): 3.92 µM; TGI (PC-3): 7.32 µM; CC50 (PC-3; [10]): 0.0107 µM
2 | Nc1ccn([C@@H]2O[C@H](CO)[C@@H](O)C2(F)F)c(=O)n1 [GEMCITABINE] |  |  |  |  |  |  |  |  |  |  |  |  |  |  |  | 3.64 µM |  | 9.05 µM | GI50 (MIA PaCa-2): 35.8 µM; TGI (MIA PaCa-2): 100 µM; CC50 (MIA PaCa-2; [10]): 0.1 µM; inhibition in vivo at 70 mg/kg (BXPC-3 [8]): 38.1%
3 | Nc1ccn([C@@H]2O[C@H](CO)[C@@H](O)[C@@H]2O)c(=O)n1 [CYTARABINE] |  |  |  |  |  |  |  |  |  |  |  |  |  |  |  |  |  |  | inhibition in vivo at 10 mg/kg (BXPC-3 [9]): 23.8%
4 | c1ccc(CN2CCN(CCCc3ccc(C(c4ccccc4)C45CC6CC(CC(C6)C4)C5)cc3)CC2)cc1 (centres undefined) | 0.0115 µM | 100 µM | 100 µM | 39.5 µM | 36.4 µM | 79.1 µM | 0.1 µM | 0.0283 µM | 6.76 µM | 61.7 µM | 0.1 µM | 7.72 µM | 39.7 µM | 0.0829 µM | 0.0361 µM | 36.8 µM | 0.1 µM | 100 µM | 
